Results as given in ChEMBL document CHEMBL1141490, “Synthesis and evaluation of PSSRI-based inhibitors of Staphylococcus aureus multidrug efflux pumps” (Bioorg Med Chem Lett, 2008).
pIC50: −log10 of the molar value. Converted amounts (≈) assume the structure as drawn.

Columns and labels:
Staphylococcus aureus [1] = experiment: Inhibition of NorA-mediated efflux in Staphylococcus aureus K2361; format: functional, organism-based
Pseudomonas aeruginosa [2] = experiment: Antimicrobial activity against Pseudomonas aeruginosa K3082; format: functional
Staphylococcus aureus [3] = experiment: Antimicrobial activity against Staphylococcus aureus K2886 over expressing MepA efflux pump; format: functional
Staphylococcus aureus [4] = experiment: Inhibition of MepA efflux pump in Staphylococcus aureus K2886 at 1.58 uM MIC assessed as fold reduction in ethidium bromide minimum inhibitory concentration; format: functional
Escherichia coli [5] = experiment: Antimicrobial activity against Escherichia coli K2201; format: functional
Staphylococcus aureus [6] = experiment: Antimicrobial activity against Staphylococcus aureus K2885; format: functional
Pseudomonas aeruginosa [7] = experiment: Antimicrobial activity against Pseudomonas aeruginosa K2184 over expressing MexB efflux pump; format: functional
Escherichia coli [8] = experiment: Antimicrobial activity against Escherichia coli K2203 over expressing AcrB efflux pump
Staphylococcus aureus [9] = experiment: Antimicrobial activity against Staphylococcus aureus K2361 over expressing NorA efflux pump; format: functional
Staphylococcus aureus [10] = experiment: Inhibition of NorA efflux pump in Staphylococcus aureus K2361 at 1.58 uM MIC assessed as fold reduction in ethidium bromide minimum inhibitory concentration; format: functional
Staphylococcus aureus [11] = experiment: Inhibition of NorA efflux pump in Staphylococcus aureus K2361 at 0.50 assessed as fold reduction in ethidium bromide minimum inhibitory concentration; format: functional; design: concentration or dose not given beside the values
Staphylococcus aureus [12] = experiment: Antimicrobial activity against Staphylococcus aureus K1902; format: functional
Staphylococcus aureus [13] = experiment: Inhibition of MepA-mediated efflux in Staphylococcus aureus K2886; format: functional, organism-based
How it was run: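 Efflux from MepA-overexpressing S. aureus K2886, done in duplicate. Reported as mean total efflux over a 5 min time course.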

Staphylococcus aureus [14] = experiment: Inhibition of MepA efflux pump in Staphylococcus aureus K2886 at 1/2 MIC assessed as fold reduction in ethidium bromide minimum inhibitory concentration
Staphylococcus aureus [15] = experiment: Inhibition of MepA efflux pump in Staphylococcus aureus K2886 at 0.50 uM assessed as fold reduction in ethidium bromide minimum inhibitory concentration; format: functional
Staphylococcus aureus [16] = experiment: Inhibition of MepA efflux pump in Staphylococcus aureus K2886 at 4.1 uM MIC assessed as fold reduction in ethidium bromide minimum inhibitory concentration; format: functional
Staphylococcus aureus [17] = experiment: Inhibition of NorA efflux pump in Staphylococcus aureus K2361 at 8.21 uM MIC assessed as fold reduction in ethidium bromide minimum inhibitory concentration; format: functional
Staphylococcus aureus [18] = experiment: Inhibition of NorA efflux pump in Staphylococcus aureus K2361 at 8.32 uM assessed as fold reduction in ethidium bromide minimum inhibitory concentration; format: functional
Staphylococcus aureus [19] = experiment: Inhibition of MepA efflux pump in Staphylococcus aureus K2886 at 4.16 uM assessed as fold reduction in ethidium bromide minimum inhibitory concentration; format: functional
Staphylococcus aureus [20] = experiment: Inhibition of MepA efflux pump in Staphylococcus aureus K2886 at 0.39 uM assessed as fold reduction in ethidium bromide minimum inhibitory concentration; format: functional
How it was run: (§1)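 Ethidium bromide MIC was determined for the pump-expressing S. aureus strain, alone and with the efflux inhibitor added at 1/4 or 1/2 of the inhibitor's own MIC against that strain. Potentiation is expressed as fold lowering of the ethidium bromide MIC. Parent strains SA-K1902 and SA-K2885 were tested in the same way at 1/2 MIC.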

Staphylococcus aureus [21] = experiment: Inhibition of NorA efflux pump in Staphylococcus aureus K2361 at 0.79 uM MIC assessed as fold reduction in ethidium bromide minimum inhibitory concentration; format: functional; how it was run: as §1

| Compound | pIC50 (Staphylococcus aureus [1]) | MIC (Pseudomonas aeruginosa [2]) [µg/mL] | MIC (Staphylococcus aureus [3]) [µg/mL] | MIC (Escherichia coli [5]) [µg/mL] | MIC (Staphylococcus aureus [6]) [µg/mL] | MIC (Pseudomonas aeruginosa [7]) [µg/mL] | MIC (Staphylococcus aureus [9]) [µg/mL] | Fold change (Staphylococcus aureus [11]) | MIC (Staphylococcus aureus [12]) [µg/mL] | pIC50 (Staphylococcus aureus [13]) | other results |
| --- | --- | --- | --- | --- | --- | --- | --- | --- | --- | --- | --- |
| Fc1ccc([C@@H]2CCNC[C@H]2CNc2ccccc2)cc1 | < 4.30 | – | – | – | – | – | – | – | – | – | – |
| c1ccc(SC[C@H]2CCCNC2)cc1 | < 4.30 | – | – | – | – | – | – | – | – | – | – |
| c1ccc(OC[C@H]2CCCNC2)cc1 | < 4.30 | – | – | – | – | – | – | – | – | – | – |
| Fc1ccc([C@@H]2CCNC[C@H]2COc2ccccc2)cc1 | 4.66 | – | – | – | – | – | – | – | – | – | – |
| c1ccc(NC[C@H]2CCCNC2)cc1 | < 4.30 | – | – | – | – | – | – | – | – | – | – |
| Fc1ccc([C@@H]2CCNC[C@H]2/C=C/c2cc(Br)ccc2Cl)cc1 | > 5.00 | 100 (≈ 253 µM) | 25 (≈ 63.3 µM) | 100 (≈ 253 µM) | 25 (≈ 63.3 µM) | 100 (≈ 253 µM) | 25 (≈ 63.3 µM) | 64 | 25 (≈ 63.3 µM) | 4.70 | Fold change (Staphylococcus aureus [4]): 4; MIC (Escherichia coli [8]): 100 µg/mL (≈ 253 µM); Fold change (Staphylococcus aureus [10]): 16; Fold change (Staphylococcus aureus [14]): >32 |
| Clc1ccc(Br)cc1OC[C@H]1CCCNC1 | 4.40 | 100 (≈ 328 µM) | > 100 | 100 (≈ 328 µM) | 100 (≈ 328 µM) | 100 (≈ 328 µM) | > 100 | 64 | 100 (≈ 328 µM) | > 5.00 | Fold change (Staphylococcus aureus [15]): 8; Fold change (Staphylococcus aureus [16]): 2; Fold change (Staphylococcus aureus [17]): 16 |
| Clc1ccc(Br)cc1/C=C/[C@H]1CCCNC1 | 4.35 | 100 (≈ 333 µM) | 50 (≈ 166 µM) | 50 (≈ 166 µM) | 100 (≈ 333 µM) | 100 (≈ 333 µM) | 100 (≈ 333 µM) | >128 | 100 (≈ 333 µM) | > 5.00 | Fold change (Staphylococcus aureus [18]): 64; Fold change (Staphylococcus aureus [19]): 4; MIC (Escherichia coli [8]): 100 µg/mL (≈ 333 µM); Fold change (Staphylococcus aureus [14]): 16 |
| Fc1ccc([C@@H]2CCNC[C@H]2CSc2ccccc2)cc1 | 4.74 | – | – | – | – | – | – | – | – | – | – |
| Fc1ccc([C@@H]2CCNC[C@H]2COc2cc(Br)ccc2Cl)cc1 | > 5.00 | 100 (≈ 251 µM) | 6.25 (≈ 15.7 µM) | 25 (≈ 62.7 µM) | 6.25 (≈ 15.7 µM) | 100 (≈ 251 µM) | 12.5 (≈ 31.4 µM) | 32 | 12.5 (≈ 31.4 µM) | 4.89 | MIC (Escherichia coli [8]): 50 µg/mL (≈ 125 µM); Fold change (Staphylococcus aureus [20]): 4; Fold change (Staphylococcus aureus [21]): 4; Fold change (Staphylococcus aureus [14]): 8 |
| COc1ccc(OC[C@H]2CCCNC2)cc1 | < 4.30 | – | – | – | – | – | – | – | – | – | – |
| Fc1ccc([C@@H]2CCNC[C@H]2COc2ccc3c(c2)OCO3)cc1 [PAROXETINE] | 4.82 | – | – | – | – | – | – | – | – | > 5.00 | – |
